# In ChEMBL document CHEMBL4359878, “Discovery of 4-piperazinyl-2-aminopyrimidine derivatives as dual inhibitors of JAK2 and FLT3” (Eur J Med Chem, 2019):
# Key:
# [1] = molecular target: T1, Tyrosine-protein kinase JAK2 (Homo sapiens, UniProt O60674); assay: Inhibition of N-terminal His-tagged human JAK2 catalytic domain (826 to 1132 resiudes) expressed in baculovirus expression system at 100 nM using FAM-labeled peptide as substrate preincubated for 10 mins followed by substrate addition measured after 1 hr in presence of ATP by mobility shift assay relative to control
# T1 sequence (O60674 whole entry, the tested form may be a part): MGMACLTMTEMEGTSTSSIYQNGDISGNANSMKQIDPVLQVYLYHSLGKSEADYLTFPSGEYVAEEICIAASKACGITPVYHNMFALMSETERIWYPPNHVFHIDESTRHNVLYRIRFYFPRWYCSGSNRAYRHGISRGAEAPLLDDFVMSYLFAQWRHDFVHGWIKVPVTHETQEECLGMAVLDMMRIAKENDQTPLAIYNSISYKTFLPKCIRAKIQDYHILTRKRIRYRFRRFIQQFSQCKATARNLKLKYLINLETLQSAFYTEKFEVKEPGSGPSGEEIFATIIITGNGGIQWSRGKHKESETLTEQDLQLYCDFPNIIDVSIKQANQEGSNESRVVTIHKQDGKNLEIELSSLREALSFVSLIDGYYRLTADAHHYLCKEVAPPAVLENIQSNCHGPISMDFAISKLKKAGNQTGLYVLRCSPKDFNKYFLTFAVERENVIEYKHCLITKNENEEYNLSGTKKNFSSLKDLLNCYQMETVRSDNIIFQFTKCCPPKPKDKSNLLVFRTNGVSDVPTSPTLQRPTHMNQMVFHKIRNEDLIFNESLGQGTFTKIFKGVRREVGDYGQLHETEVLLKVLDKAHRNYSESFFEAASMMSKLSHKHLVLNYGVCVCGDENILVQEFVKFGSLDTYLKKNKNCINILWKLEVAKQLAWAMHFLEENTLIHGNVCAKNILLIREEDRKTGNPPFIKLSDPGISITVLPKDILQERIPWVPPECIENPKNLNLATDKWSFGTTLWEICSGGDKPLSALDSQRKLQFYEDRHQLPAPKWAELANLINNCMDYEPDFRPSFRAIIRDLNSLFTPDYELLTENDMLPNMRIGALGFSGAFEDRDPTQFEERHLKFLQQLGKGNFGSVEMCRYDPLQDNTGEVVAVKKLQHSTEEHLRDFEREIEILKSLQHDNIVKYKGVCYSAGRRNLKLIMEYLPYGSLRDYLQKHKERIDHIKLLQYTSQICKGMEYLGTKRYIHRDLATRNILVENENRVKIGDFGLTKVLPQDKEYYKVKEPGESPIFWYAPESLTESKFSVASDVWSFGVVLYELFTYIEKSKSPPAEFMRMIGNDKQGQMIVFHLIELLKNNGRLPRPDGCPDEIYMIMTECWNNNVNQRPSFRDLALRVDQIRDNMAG
# Procedure, shortened: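 Single-concentration (100 nM) percent inhibition in the mobility-shift JAK2 assay. Enzyme was preincubated with compound for 10 min at room temperature in HEPES pH 7.5/Brij-35 buffer. FAM-peptide and ATP were then added and the reaction run for 1 h at 28 °C before EDTA stop. Inhibition = (max−conversion)/(max−min)×100. Each compound was tested at least twice and the values averaged.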
# HEL [2] = assay: Antiproliferative activity against human HEL cells assessed as growth inhibition after 72 hrs by CCK-8 assay; type: functional
# Procedure, shortened: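 CCK-8 viability readout. Cells were cultured in RPMI 1640 with 10% FBS and 1% penicillin/streptomycin and seeded at 3000 (HEL), 5000 (MV4-11) or 3000 (HL60) cells/well. Increasing compound concentrations were applied for 72 h, then CCK-8 was added for a further 3 h and absorbance read at 450 nm. Inhibition = (1−A_sample/A_control)×100, normalized to DMSO controls. Value is the mean of three independent measurements, obtained by curve fitting.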
# HEL [3] = assay: Induction of cell cycle arrest in human HEL cells assessed as accumulation at G1 phase at 0.33 uM after 72 hrs by propidium iodide-staining based flow cytometry (reference value: 43.12%); type: functional
# Procedure, shortened: (§1)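 Subconfluent HEL cells were treated for 72 h at 0.33, 1.0, 3.0 or 9.0 μM, with untreated cells as control. Cultures were pulsed with 10 μM BrdU for 30 min at 37 °C before harvest, then PBS-washed, fixed in 70% ethanol and denatured in 2 M HCl. After neutralization, cells were stained with fluorescein anti-BrdU antibody and propidium iodide. DNA content was measured by flow cytometry with 488 nm excitation.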
# HEL [4] = assay: Induction of cell cycle arrest in human HEL cells assessed as accumulation at S phase at 1 uM after 72 hrs by propidium iodide-staining based flow cytometry (reference value: 41.47%); type: functional; procedure, shortened: as §1
# HEL [5] = assay: Induction of cell cycle arrest in human HEL cells assessed as accumulation at S phase at 3 uM after 72 hrs by propidium iodide-staining based flow cytometry (reference value: 41.47%); type: functional; procedure, shortened: as §1
# HEL [6] = assay: Induction of cell cycle arrest in human HEL cells assessed as accumulation at G2 phase at 3 uM after 72 hrs by propidium iodide-staining based flow cytometry (reference value: 15.10%); type: functional; procedure, shortened: as §1
# HEL [7] = assay: Induction of cell cycle arrest in human HEL cells assessed as accumulation at S phase at 9 uM after 72 hrs by propidium iodide-staining based flow cytometry (reference value: 41.47%); type: functional; procedure, shortened: as §1
# HEL [8] = assay: Induction of cell cycle arrest in human HEL cells assessed as accumulation at G2 phase at 9 uM after 72 hrs by propidium iodide-staining based flow cytometry (reference value: 15.10%); type: functional; procedure, shortened: as §1
# HEL [9] = assay: Induction of apoptosis in human HEL cells assessed as viable cells at 0.33 uM after 72 hrs by FITC-annexin V/propidium iodide-double staining based flow cytometry (reference value: 93.77%); type: functional; conditions: read-out: Activity
# HEL [10] = assay: Induction of apoptosis in human HEL cells assessed as early apoptotic cells at 0.33 uM after 72 hrs by FITC-annexin V/propidium iodide-double staining based flow cytometry (reference value: 2.23%); type: functional
# HEL [11] = assay: Induction of apoptosis in human HEL cells assessed as late apoptotic cells at 0.33 uM after 72 hrs by FITC-annexin V/propidium iodide-double staining based flow cytometry (reference value: 1.63%); type: functional
# HEL [12] = assay: Induction of apoptosis in human HEL cells assessed as necrotic cells at 0.33 uM after 72 hrs by FITC-annexin V/propidium iodide-double staining based flow cytometry (reference value: 2.40%); type: functional
# HEL [13] = assay: Induction of apoptosis in human HEL cells assessed as late apoptotic cells at 1 uM after 72 hrs by FITC-annexin V/propidium iodide-double staining based flow cytometry (reference value: 1.63%); type: functional
# HEL [14] = assay: Induction of apoptosis in human HEL cells assessed as viable cells at 3 uM after 72 hrs by FITC-annexin V/propidium iodide-double staining based flow cytometry (reference value: 93.77%); type: functional; conditions: read-out: Activity
# HEL [15] = assay: Induction of apoptosis in human HEL cells assessed as late apoptotic cells at 3 uM after 72 hrs by FITC-annexin V/propidium iodide-double staining based flow cytometry (reference value: 1.63%); type: functional
# HEL [16] = assay: Induction of apoptosis in human HEL cells assessed as early apoptotic cells at 9 uM after 72 hrs by FITC-annexin V/propidium iodide-double staining based flow cytometry (reference value: 2.23%); type: functional
# HEL [17] = assay: Induction of apoptosis in human HEL cells assessed as late apoptotic cells at 9 uM after 72 hrs by FITC-annexin V/propidium iodide-double staining based flow cytometry (reference value: 1.63%); type: functional
# [18] = molecular target: T1, Tyrosine-protein kinase JAK2; assay: Inhibition of N-terminal His-tagged human JAK2 catalytic domain (826 to 1132 resiudes) expressed in baculovirus expression system using FAM-labeled peptide as substrate preincubated for 10 mins followed by substrate addition measured after 1 hr in presence of ATP by mobility shift assay
# Procedure, shortened: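 Caliper mobility-shift assay with recombinant kinase in 50 mM HEPES pH 7.5, 0.0015% Brij-35. Compound was diluted from DMSO and preincubated with enzyme for 10 min at room temperature. FAM-labeled peptide plus ATP was then added and the reaction run for 1 h at 28 °C. It was stopped with an EDTA (50 mM) buffer. Conversion gave percent inhibition relative to max/min controls, and IC50 came from a four-parameter Hill fit. Duplicate wells were used.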
# [19] = molecular target: Receptor-type tyrosine-protein kinase FLT3 (Homo sapiens) (UniProt P36888); conditions: at 100 nM
# Chain of Receptor-type tyrosine-protein kinase FLT3 (Homo sapiens) (P36888 whole entry): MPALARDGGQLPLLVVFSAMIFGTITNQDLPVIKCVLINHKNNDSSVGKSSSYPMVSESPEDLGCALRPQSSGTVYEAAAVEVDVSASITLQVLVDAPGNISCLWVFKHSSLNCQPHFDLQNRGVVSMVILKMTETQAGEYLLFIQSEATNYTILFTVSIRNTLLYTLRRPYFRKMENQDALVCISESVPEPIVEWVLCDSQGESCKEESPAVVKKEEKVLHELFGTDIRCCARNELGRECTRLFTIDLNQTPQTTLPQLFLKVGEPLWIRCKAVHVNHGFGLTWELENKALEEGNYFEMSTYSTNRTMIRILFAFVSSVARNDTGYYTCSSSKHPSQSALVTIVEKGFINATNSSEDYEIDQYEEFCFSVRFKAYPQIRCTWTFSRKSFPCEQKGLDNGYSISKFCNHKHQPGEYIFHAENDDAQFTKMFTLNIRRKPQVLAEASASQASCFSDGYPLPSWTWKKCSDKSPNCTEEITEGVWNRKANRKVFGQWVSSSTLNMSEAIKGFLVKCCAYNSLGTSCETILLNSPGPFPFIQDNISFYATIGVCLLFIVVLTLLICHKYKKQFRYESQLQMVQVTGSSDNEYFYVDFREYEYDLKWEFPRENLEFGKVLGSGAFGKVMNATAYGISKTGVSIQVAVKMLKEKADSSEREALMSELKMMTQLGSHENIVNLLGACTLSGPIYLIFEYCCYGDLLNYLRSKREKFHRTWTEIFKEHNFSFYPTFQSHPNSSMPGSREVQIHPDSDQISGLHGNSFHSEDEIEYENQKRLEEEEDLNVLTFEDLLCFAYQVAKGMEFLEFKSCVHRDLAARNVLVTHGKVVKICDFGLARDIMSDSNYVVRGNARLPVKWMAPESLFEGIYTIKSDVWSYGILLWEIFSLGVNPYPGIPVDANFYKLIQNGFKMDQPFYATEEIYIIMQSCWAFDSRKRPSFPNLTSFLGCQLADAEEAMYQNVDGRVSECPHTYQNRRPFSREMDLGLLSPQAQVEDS
smiles,measurement,setting,value
CC(=O)c1ccc(NC(=O)N2CCN(c3ccnc(Nc4ccc(N5CCOCC5)cc4)n3)CC2)cc1,inhibition,[1],86.7%
same,GI50,HEL [2],4.3 µM
same,Activity,HEL [3],54.07%
same,Activity,HEL [4],31.59%
same,Activity,HEL [5],22.24%
same,Activity,HEL [6],5.91%
same,Activity,HEL [7],19.26%
same,Activity,HEL [8],2.07%
same,viability at 0.33 µM,HEL [9],88.3%
same,Activity,HEL [10],4.07%
same,Activity,HEL [11],4.3%
same,Activity,HEL [12],3.3%
same,Activity,HEL [13],22.4%
same,viability at 3 µM,HEL [14],22.6%
same,Activity,HEL [15],33.6%
same,Activity,HEL [16],35.53%
same,Activity,HEL [17],30.4%
same,IC50,[18],0.027 µM
same,inhibition,[19],80.7%
